The source of these data is PubChem BioAssay.

Test [1] can be described thus: S. cerevisiae growth inhibition in permissive medium (OD615), pilot counter-assay for S. cerevisiae lifespan shortening project, permissive growth control (AID 705;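 active means growth inhibition above 25% in both replicates, a cutoff set 3 SD above the mean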). The note with it: OD615, 24 h, at 10 µM, stronger effect = higher value. In a few lines:
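System: S. cerevisiae with engineered DeaD lifespan system / Measured by: absorbance (optical density) at 615 nm / Read-out: reduction in yeast growth (OD615) / Times: 4 h cell pre-growth, 24 h exposure at 30 °C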

Test [2] in a line: S. cerevisiae growth inhibition in restrictive medium, OD615, pilot screen, restrictive growth control, yeast lifespan reduction project (AID 706;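 active means growth inhibition above a set limit, 3 SD over mean compound inhibition, in both replicates, cut at about 43% in these data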;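 further: modified DeaD lifespan yeast strain shifted to restrictive glucose medium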). The conditions noted are these: OD615, 48 h, at 10 µM, stronger effect = higher value. The method in brief:
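System: Engineered S. cerevisiae DeaD strain | Buffer or medium: Glucose-based CSMM-D restrictive medium | Schedule: 4 h pre-incubation, 48 h exposure at 30 °C | Technique: Optical density at 615 nm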

Test [3] in a line: doxorubicin toxicity protection in MRP-1 cells – H69AR cells, CellTiter-Glo, duplicate, MRP-1 activator project, pilot screen (AID 807;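 active means viability increase at or above a cutoff of the median across tested compounds plus 3 SD, cut at about 8.5% in these data, passing the limit was not always enough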;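 further: compound pretreatment 18-22 h then 72 h combined with doxorubicin; 0% = doxorubicin alone and 100% = vehicle without doxorubicin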). The conditions noted are these: H69AR viability with doxorubicin, CellTiter-Glo luminescence; at 10 µM; stronger effect = higher value.
The nature of test [4]: viability of HCT116 without oncogenic beta-catenin – human colon tumor cells, pilot screen (AID 823;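 active means cell viability at or below a set limit in both duplicate runs, the limit being the all-compound median minus 4 SD, cut at about 23% in these data, passing the limit was not always enough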;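 further: 0% = wells killed by 20 µM Hyamine and 100% = untreated DMSO cell wells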). The note with it: HCT116 beta-catenin knockout viability, CellTiter-Glo, 60 h; at 10 µM; stronger effect = lower value.
A short description of test [5]: RAM pathway blockade in budding yeast – dse1pr::URA3 reporter, 5-FOA selection, pilot screen (AID 869;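 active means inhibition over a set limit, the all-compound mean plus 3 SD, in both replicate runs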;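 further: 0% = DMSO wells with no growth and 100% = 10 µM 1-NA-PP1 with full growth; RAM network block rescues cells from 5-FOA so hits raise OD615 growth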). The note with it: S. cerevisiae dse1pr::URA3 5-FOA growth, OD615, 2 d; at 10 µM; stronger effect = higher value; strain carries analog-sensitive mutant Cbk1 kinase.
The nature of test [6]: RAM signaling pathway blockade in yeast – S. cerevisiae, Pdr1DBD-CYC8 efflux-inhibited sensitized strain, primary screen (AID 1298).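 Further: 0% = DMSO untreated cells without growth and 100% = 10 µM 1-NA-PP1 full growth; higher means more yeast growth rescued from 5-FOA killing.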 The conditions noted are these: S. cerevisiae cbk1-as DSE1-URA3 strain, 5-FOA growth OD615, 2 d; at 50 µM; stronger effect = higher value.

A number with no mark means an inactive call. Records with an inconclusive call do not appear. Calls of active or inactive are those of the source.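 How the source made its calls, unless noted: active means RAM network inhibition above 8.4% in each of two replicates, 3 SD over the compound average; inconclusive means above 8.4% inhibition in only one replicate; inactive means 8.4% inhibition or less in each replicate.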

For the molecule `COC(=O)c1ccc(NCC(=O)c2ccccc2)cc1`, the values for the growth inhibition in test [1] and in test [2] were -7.25% and -4.05%, respectively. Further, the viability increase in test [3] is -4.87%. Moreover, the viability in test [4] was 99.3%. Moreover, the inhibition in test [5] is 1.83%. For the same molecule, the RAM network inhibition in test [6] was 3.96%.

For `Cc1ccc(-c2nc(=S)c3c(n2Cc2ccco2)CC(C)(C)OC3)cc1`, the figures for the growth inhibition in test [1] and in test [2] were -13.2% and 2.99%, respectively. For the same molecule, in test [3], the viability increase was -2.16%. Besides, the viability in test [4] is 69.2%. Moreover, in test [5], the inhibition is -0.945%. Also, the RAM network inhibition in test [6] is 3.44%.

For `CCCCn1c(C(C)NC(=O)c2cccs2)nc2ccccc21` (centres undefined), the growth inhibition in test [1] is -10.5%; in test [2] it was -2.79%. Further, the viability increase in test [3] was -3.37%. The viability in test [4] was 89%. For the same molecule, the inhibition in test [5] was 1.42%. For the same molecule, the RAM network inhibition in test [6] is 3.28%.

For `CCn1c(=O)cc(C(=O)OC)sc1=Nc1ccc(F)c(F)c1`, the results for the growth inhibition in test [1] and in test [2] were 1.93% and -8.74%, respectively. In test [3], the viability increase was -8.26%. Also, in test [4], the viability was 18.6% (active). The inhibition in test [5] is 1.11%. For the same molecule, the RAM network inhibition in test [6] is 7.21%.

For the molecule `COc1ccc(NS(=O)(=O)c2cccc(-c3nnc4n3CCCCC4)c2)cc1`, the growth inhibition in test [1] was -9.52%; in test [2], 10.2%. For the same molecule, the viability increase in test [3] is -3.38%. Moreover, the viability in test [4] was 92.6%. Moreover, the inhibition in test [5] is 1.11%. Further, the RAM network inhibition in test [6] is 1.97%.

Consider `C(=N\n1cnnc1)/c1ccc(N2CCOCC2)s1`, for which the growth inhibition is -13.4% in test [1] and -3.46% in test [2]. Also, in test [3], the viability increase is -1.47%. The viability in test [4] was 89.8%. Moreover, the inhibition in test [5] was 4.36%. Further, in test [6], the RAM network inhibition is 8.67%.

`COc1cccc(-c2nnc(NC(=O)c3cccc(F)c3)o2)c1`: the growth inhibition in test [1] is -12.9%; in test [2] it was 10.2%. Moreover, in test [3], the viability increase is 0.12%. The viability in test [4] is 15.9% (active). The inhibition in test [5] was 1.04%. Also, the RAM network inhibition in test [6] is 0.35%.

For the molecule `CSc1nc(N(CCO)CCO)c2sc3nc(-c4ccco4)c4c(c3c2n1)CCC4`, the growth inhibition in test [1] was -1.82%; in test [2], 8.15%. Besides, the viability increase in test [3] is -4.84%. Moreover, the viability in test [4] is 93.9%. The inhibition in test [5] is 2.71%. Moreover, the RAM network inhibition in test [6] is 8.3%.

With `c1cncc(CNc2c3c(nc4nnnn24)CCCC3)c1`, the growth inhibition was -7.77% in test [1] and -8.93% in test [2]. The viability increase in test [3] was -2.59%. Moreover, the viability in test [4] is 90%. In test [5], the inhibition was 0.45%. For the same molecule, the RAM network inhibition in test [6] was -0.36%.

Consider `CN1c2ccccc2-c2nc3ccccc3n2C1c1ccccn1` (centres undefined), for which the figures for the growth inhibition in test [1] and in test [2] were -1.57% and -3.9%, respectively. Also, in test [3], the viability increase is -3.85%. Besides, the viability in test [4] is 73.8%. Besides, the inhibition in test [5] is 0.56%. The RAM network inhibition in test [6] was 4.06%.

With `Cc1nc2c3c4c(sc3n3c(SCC(=O)NCc5ccco5)nnc3n2n1)COC(C)(C)C4`, the growth inhibition in test [1] is -15.2%; in test [2], 3.31%. The viability increase in test [3] is -6.89%. Moreover, the viability in test [4] is 88.7%. In addition, the inhibition in test [5] is 1.85%. Also, the RAM network inhibition in test [6] was 5.05%.

As for `O=C(CSc1oc(-c2ccc(F)cc2)nc1S(=O)(=O)c1ccccc1)NCC1CCCO1` (centres undefined), the values for the growth inhibition in test [1] and in test [2] were -15.8% and 4.17%, respectively. Moreover, the viability increase in test [3] is -5.58%. Besides, the viability in test [4] is 90.8%. In addition, the inhibition in test [5] was 2.46%. In test [6], the RAM network inhibition was 6.86%.

On to `CCOC(=O)C1CCCN(C(=O)CNC(=O)Cn2ccc3ccccc3c2=O)C1` (centres undefined), for which the growth inhibition was -6.4% in test [1] and -0.325% in test [2]. Moreover, the viability increase in test [3] is -4.65%. In test [4], the viability is 104%. Moreover, the inhibition in test [5] was 0.875%. Moreover, in test [6], the RAM network inhibition is 4.63%.

Turning to `CC(C)(C)NS(=O)(=O)c1ccc(OCC(=O)Nc2ccc3c(c2)OCCO3)cc1`, the values for the growth inhibition in test [1] and in test [2] were -11.5% and -8.28%, respectively. Also, in test [3], the viability increase is -0.9%. In test [4], the viability was 102%. In addition, in test [5], the inhibition is 2.62%. Besides, the RAM network inhibition in test [6] is 7.73%.

As to `CCOC(=O)c1cc(NC(=O)OC)c(C)nc1C`, the growth inhibition in test [1] is -4.66%; in test [2], 4.23%. Further, the viability increase in test [3] was -2.65%. Besides, in test [4], the viability was 106%. The inhibition in test [5] was 0.81%. Also, in test [6], the RAM network inhibition is 3.38%.

On to `CC1CCCN(c2nc3c(c(=O)n(C)c(=O)n3C)n2Cc2ccccc2)C1` (centres undefined), for which the growth inhibition is -0.33% in test [1] and -3.24% in test [2]. Further, in test [3], the viability increase is -2.17%. The viability in test [4] is 85.9%. Also, the inhibition in test [5] is 1.67%. In addition, the RAM network inhibition in test [6] is 1.56%.

As to `CSc1nc2c(c(=O)n1-c1ccccc1)SCC2`, the growth inhibition is -15.9% in test [1] and -8.25% in test [2]. Further, the viability increase in test [3] is -2.76%. The viability in test [4] is 98.3%. Further, the inhibition in test [5] is 0.775%. Moreover, in test [6], the RAM network inhibition was 0.21%.

With `O=C(NCc1ccc(N2CCCC2=O)cc1)c1cn(CCc2ccccc2)nn1`, the growth inhibition in test [1] was -5.88%; in test [2], -13.3%. Also, in test [3], the viability increase is 1.6%. Besides, in test [4], the viability is 95.1%. Besides, the inhibition in test [5] was 1.7%. Also, the RAM network inhibition in test [6] is 7.58%.

In the case of `COc1ccc(C(=O)OCCN2C(=O)c3ccccc3C2=O)cc1OC`, the growth inhibition in test [1] was 6.76%; in test [2], 3.49%. For the same molecule, the viability increase in test [3] is -1.79%. Further, the viability in test [4] was 117%. Besides, the inhibition in test [5] was 0.34%. Moreover, the RAM network inhibition in test [6] was 0.93%.
